{
  "source": "ChEMBL document CHEMBL1142935",
  "about": "“Discovery of Ecopladib, an indole inhibitor of cytosolic phospholipase A2alpha” (J Med Chem, 2007)",
  "test_system": "Blood",
  "experiment": "Inhibition of A-23187-stimulated LTB4 production at 0.3 uM in human whole blood",
  "assay_type": "functional",
  "how_it_was_run": "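Fresh heparinized blood from healthy male volunteers, 0.9 mL aliquots, preincubated 15 min at 37 °C with compound in DMSO vehicle, then stimulated 15 min at 37 °C with A23187 (final 30 µM). Stopped with cold EDTA, plasma methanol-precipitated, and eicosanoids measured by immunoassay. For PAF, the reaction was stopped with cold MeOH spiked with D4-PAF internal standard and PAF quantified by GC-MS (negative chemical ionization).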",
  "data": [
    {"smiles": "O=C(O)c1ccc(OCCc2c(CCNS(=O)(=O)Cc3ccc(Cl)c(Cl)c3)n(C(c3ccccc3)c3ccccc3)c3ccc(Cl)cc23)cc1", "note": "[ECOPLADIB]", "values": [
      {"measurement": "inhibition at 0.3 µM", "result": 60, "unit": "%"}
    ]}
  ]
}
